The record followed here is ChEMBL document CHEMBL4387709, “Discovery of Quinoline Analogues as Potent Antivirals against Enterovirus D68 (EV-D68)” (J Med Chem, 2019).

The structures appear in SMILES notation.

A word on the EC50: it is the concentration at which the effect is half-maximal. As a reminder, the CC50 is the concentration giving 50% cytotoxicity. A higher CC50 goes with lower toxicity to the cells.

The test system of one data set is enterovirus D68. The experiment in a line: Antiviral activity against Enterovirus D68 US/KY/14-18953 infected in human RD cells assessed as inhibition of virus-induced cytopathic effect incubated for 5 mins under shaking condition and measured after 3 days by neutral red dye-based photometric method. To be noted: Enterovirus D, US/KY/14-18953, RD. The class given is functional, organism-based. A digest of the protocol: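 RD cells seeded one day ahead to ~90% confluence, PBS (Mg/Ca) wash, infected at ~MOI 0.01 with EV-D68 in DMEM/2% FBS/30 mM MgCl2 at 33 °C, 5% CO2. Compounds and 1% P/S added after 1 h. Plates shaken ~5 min, held 3 days, viable cells stained with neutral red (66 µg/ml), A540 read. EC50 from dose-response fits, triplicates.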
On the technique in general: Protection from cytopathic effect is a common read-out in antiviral testing.

Another data set relates to RD. The experiment in a line: Cytotoxicity against human RD cells after 3 days by neutral red dye-based photometric method. The data set is classed as cell-based. To be noted: rd, 72 h.
Data set [1] is described as follows: Selectivity index, ratio of CC50 for human RD cells to EC50 for Enterovirus D68 US/KY/14-18953 infected in human RD cells. The class given is toxicity, cell-based. The note with it: read-out: Ratio CC50/EC50.

In the case of `N=C(N)NC(=O)c1cc(-c2ccccc2)nc2ccccc12`, the EC50 with enterovirus D68 was 34.7 µM. The same compound had a 50% cytotoxic concentration (CC50) in the data set with RD greater than 250 µM. Also, the selectivity ratio in data set [1] is greater than 7.2.
As for `CCN(CC)CCNC(=O)c1cc(OC2CCCC2)nc2ccccc12`, the concentration giving a half-maximal response (EC50) in the data set on enterovirus D68 was found to be 6.8 µM. The compound also yielded a CC50 in the data set on RD of 11.7 µM. For the same compound, the selectivity ratio in data set [1] was found to be 1.7.
